For 13 compounds, mortality and LC50 results are on record in ChEMBL document CHEMBL3046946, “Design, synthesis, and insecticidal activities of new N-benzoyl-N'-phenyl-N'-sulfenylureas” (2009).

Broadly, the mortality is the share of the test organisms that died. In general, LC50 refers to the concentration that kills 50% of the test population.

Type in all cases: functional
In assay [1] the test system is Mythimna separata. In words: Insecticidal activity against fourth-instar larval stage of Mythimna separata (Oriental armyworm) in compound-pretreated corn leaves assessed as mortality at 1 mg/l at 25 +/-1degC after 4 days.
Assay [2] deals with Culex pipiens pallens. In words: Insecticidal activity against fourth-instar larval stage of Culex pipiens pallens (mosquito) assessed as mortality at 0.01 mg/l at 25 +/-1degC after 8 days. To be noted: 192 h. The procedure, abridged:
(§1)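 Compounds dissolved in acetone, then diluted with distilled water to the test concentrations. Twenty fourth-instar larvae were placed in 10 mL of each test solution and reared for 8 days. Mortality was scored on a 0–100 scale, where 0 is no activity and 100 is total kill.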

Assay [3] concerns Mythimna separata. Kind of assay: Insecticidal activity against fourth-instar larval stage of Mythimna separata (Oriental armyworm) in compound-pretreated corn leaves assessed as mortality at 40 mg/l at 25 +/-1degC after 4 days.
In assay [4] the test system is Culex pipiens pallens. In words: Insecticidal activity against fourth-instar larval stage of Culex pipiens pallens (mosquito) assessed as mortality at 1 mg/l at 25 +/-1degC after 8 days. To be noted: 192 h. In a few lines: as §1
For assay [5], the system named is Culex pipiens pallens. In words: Insecticidal activity against fourth-instar larval stage of Culex pipiens pallens (mosquito) assessed as mortality at 2.5 mg/l at 25 +/-1degC after 8 days. To be noted: 192 h. The procedure, abridged: as §1
Assay [6] concerns Mythimna separata. In words: Insecticidal activity against fourth-instar larval stage of Mythimna separata (Oriental armyworm) in compound-pretreated corn leaves assessed as mortality at 200 mg/l at 25 +/-1degC after 4 days.
Assay [7] concerns Mythimna separata. In words: Insecticidal activity against fourth-instar larval stage of Mythimna separata (Oriental armyworm) in compound-pretreated corn leaves assessed as mortality at 50 mg/l at 25 +/-1degC after 4 days.
In assay [8] the test system is Culex pipiens pallens. Kind of assay: Insecticidal activity against fourth-instar larval stage of Culex pipiens pallens (mosquito) assessed as mortality at 5 mg/l at 25 +/-1degC after 8 days. The note with it: 192 h. In a few lines: as §1
Assay [9] has as its system Mythimna separata. In words: Insecticidal activity against fourth-instar larval stage of Mythimna separata (Oriental armyworm) in compound-pretreated corn leaves assessed as mortality at 100 mg/l at 25 +/-1degC after 4 days.
Assay [10] deals with Mythimna separata. In words: Insecticidal activity against fourth-instar larval stage of Mythimna separata (Oriental armyworm) in compound-pretreated corn leaves assessed as mortality at 0.25 mg/l at 25 +/-1degC after 4 days.
Assay [11] relates to Mythimna separata. Kind of assay: Insecticidal activity against fourth-instar larval stage of Mythimna separata (Oriental armyworm) in compound-pretreated corn leaves assessed as mortality at 0.5 mg/l at 25 +/-1degC after 4 days.
For assay [12], the system named is Culex pipiens pallens. Kind of assay: Insecticidal activity against fourth-instar larval stage of Culex pipiens pallens (mosquito) assessed as mortality at 0.005 mg/l at 25 +/-1degC after 8 days. The note with it: 192 h. The procedure, abridged:
as §1

Assay [13] relates to Culex pipiens pallens. Kind of assay: Insecticidal activity against fourth-instar larval stage of Culex pipiens pallens (mosquito) assessed as mortality at 0.0025 mg/l at 25 +/-1degC after 8 days. To be noted: 192 h. The procedure, abridged: as §1
The subject of assay [14] is Spodoptera exigua. Kind of assay: Insecticidal activity against third-instar larval stage of Spodoptera exigua in cabbage leaves assessed as mortality at 25 +/-1degC treated for 5 secs before larval infestation measured after 4 days by leaf dip method. To be noted: foliar, 96 h. The procedure, abridged:
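Leaf-dip assay. Fresh cabbage leaf disks (1.8 cm diameter) were dipped in test solution for 5 s before larvae were added. LC50 was calculated by Finney probit analysis of the mortality regression lines.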

Assay [15] concerns Plutella xylostella. In words: Insecticidal activity against larvae of Plutella xylostella (diamondback moth) in cabbage leaves assessed as mortality at 25 +/-1degC treated for 5 secs before larval infestation measured after 4 days by leafdip method. The note with it: 96 h. In a few lines: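 Leaf-dip assay. Cabbage leaf disks (1.8 cm diameter) were dipped in test solution for 5 s, air-dried, and placed in tubes lined with filter paper. Ten second-instar larvae were added per tube. Percent mortality was read 4 days after treatment, in triplicate. LC50 was derived by Finney probit analysis of the mortality regression lines.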

The test system of assay [16] is Mythimna separata. In words: Insecticidal activity against fourth-instar larval stage of Mythimna separata (Oriental armyworm) in compound-pretreated corn leaves assessed as mortality at 2.5 mg/l at 25 +/-1degC after 4 days.

Converted amounts (≈) assume the structure as drawn.

For the compound `CCOC(=O)CCN(Cc1ccccc1)SN(C(=O)NC(=O)c1c(F)cccc1F)c1ccc(OC(F)(F)F)cc1`, in [1], the mortality at 1 µg/mL was 100%. Besides, the mortality at 0.01 µg/mL in assay [2] amounted to 100%. In addition, in assay [3], the mortality at 40 µg/mL was 0.0025%.
In the case of `CCOC(=O)CCN(Cc1ccccc1)SN(C(=O)NC(=O)c1c(F)cccc1F)c1ccccc1`, the mortality at 1 µg/mL in [4] turned out to be 20%. Also, the mortality at 2.5 µg/mL in assay [5] turned out to be 60%. Besides, the mortality at 200 µg/mL in assay [6] was found to be 70%. The mortality at 50 µg/mL in assay [7] stood at 30%. Moreover, the mortality at 5 µg/mL in [8] stood at 100%. Moreover, the mortality at 100 µg/mL in assay [9] was determined as 40%.
Consider `CCOC(=O)CCN(Cc1ccccc1)SN(C(=O)NC(=O)c1c(F)cccc1F)c1ccc(Cl)cc1`, for which, in assay [1], the mortality at 1 µg/mL is 100%. For the same compound, the mortality at 0.25 µg/mL in [10] is 30%. Also, in assay [11], the mortality at 0.5 µg/mL was 50%. In addition, the mortality at 0.01 µg/mL in [2] stood at 60%. For the same compound, in [12], the mortality at 0.005 µg/mL was determined as 0%.
Regarding `O=C(NC(=O)N(SN1CCCCC1)c1ccc(OC(F)(F)F)cc1)c1c(F)cccc1F`, the mortality at 1 µg/mL in [1] turned out to be 100%. Also, the mortality at 0.25 µg/mL in assay [10] was 50%. Moreover, the mortality at 0.5 µg/mL in [11] turned out to be 100%. In assay [2], the mortality at 0.01 µg/mL is 100%. Moreover, the mortality at 0.0025 µg/mL in assay [13] was 75%. Further, the mortality at 0.005 µg/mL in assay [12] worked out at 100%.
Consider `CCN(CC)SN(C(=O)NC(=O)c1c(F)cccc1F)c1ccccc1`, for which, in assay [4], the mortality at 1 µg/mL is 30%. Moreover, the mortality at 2.5 µg/mL in assay [5] is 100%. The mortality at 200 µg/mL in assay [6] worked out at 70%. For the same compound, the mortality at 50 µg/mL in assay [7] is 20%. Besides, in assay [8], the mortality at 5 µg/mL was 100%. For the same compound, the mortality at 100 µg/mL in [9] turned out to be 40%.
With `CCN(CC)SN(C(=O)NC(=O)c1c(F)cccc1F)c1ccc(Cl)cc1`, the mortality at 1 µg/mL in assay [1] came to 100%. The mortality at 0.25 µg/mL in assay [10] is 20%. In addition, the mortality at 0.5 µg/mL in assay [11] came to 70%. Also, the mortality at 0.01 µg/mL in [2] stood at 100%. Besides, the mortality at 0.0025 µg/mL in assay [13] was 10%. The mortality at 0.005 µg/mL in [12] was found to be 10%.
Regarding `CCN(CC)SN(C(=O)NC(=O)c1c(F)cccc1F)c1ccc(OC(F)(F)F)cc1`, in assay [1], the mortality at 1 µg/mL worked out at 100%. The mortality at 0.25 µg/mL in assay [10] came to 60%. In addition, the mortality at 0.5 µg/mL in [11] was 100%. The mortality at 0.01 µg/mL in assay [2] was 100%. The mortality at 0.0025 µg/mL in [13] stood at 40%. In addition, the mortality at 0.005 µg/mL in assay [12] is 100%.
As to `O=C(NC(=O)N(SN1CCOCC1)c1ccc(OC(F)(F)F)cc1)c1c(F)cccc1F`, in [1], the mortality at 1 µg/mL was determined as 100%. Besides, the mortality at 0.25 µg/mL in assay [10] is 80%. In addition, the results for the LC50 in assay [14] and in assay [15] were 21.4 µg/mL (≈ 44.9 µM) and 45.1 µg/mL (≈ 94.5 µM), respectively. For the same compound, the mortality at 0.5 µg/mL in assay [11] came out at 100%. Besides, the mortality at 0.01 µg/mL in [2] was 100%. Also, the mortality at 0.0025 µg/mL in assay [13] was 20%. Besides, the mortality at 0.005 µg/mL in assay [12] is 100%.
Consider `O=C(NC(=O)N(SN1CCOCC1)c1ccc(Cl)cc1)c1c(F)cccc1F`, for which the mortality at 1 µg/mL in assay [1] amounted to 100%. In [10], the mortality at 0.25 µg/mL was determined as 80%. Further, in assay [11], the mortality at 0.5 µg/mL stood at 100%. Further, the mortality at 0.01 µg/mL in assay [2] is 100%. Besides, the mortality at 0.0025 µg/mL in assay [13] turned out to be 0%. Moreover, in assay [12], the mortality at 0.005 µg/mL was determined as 30%.
Consider `O=C(NC(=O)N(SN1CCCCC1)c1ccccc1)c1c(F)cccc1F`, for which the mortality at 1 µg/mL in [4] is 0%. In addition, the mortality at 2.5 µg/mL in [5] is 70%. The mortality at 200 µg/mL in assay [6] amounted to 90%. Further, the mortality at 50 µg/mL in assay [7] stood at 0%. For the same compound, in [8], the mortality at 5 µg/mL came to 100%. Besides, the mortality at 100 µg/mL in assay [9] worked out at 40%.
`O=C(NC(=O)N(SN1CCCCC1)c1ccc(Cl)cc1)c1c(F)cccc1F`: the mortality at 1 µg/mL in assay [1] was 100%. In addition, the mortality at 0.25 µg/mL in assay [10] came out at 20%. In assay [11], the mortality at 0.5 µg/mL stood at 100%. The mortality at 0.01 µg/mL in [2] was 90%. The mortality at 0.0025 µg/mL in assay [13] amounted to 0%. Also, the mortality at 0.005 µg/mL in assay [12] was 0%.
Regarding `O=C(NC(=O)c1c(F)cccc1F)Nc1ccc(Cl)cc1` [DIFLUBENZURON], the mortality at 1 µg/mL in assay [1] was determined as 100%. Besides, the mortality at 0.25 µg/mL in assay [10] amounted to 45%. Also, the mortality at 0.5 µg/mL in [11] came to 100%. For the same compound, the mortality at 0.01 µg/mL in assay [2] stood at 100%. Besides, the mortality at 0.0025 µg/mL in [13] came out at 10%. Further, the mortality at 0.005 µg/mL in assay [12] was determined as 50%.
Take `O=C(NC(=O)c1ccccc1Cl)Nc1ccc(OC(F)(F)F)cc1` [TRIFLUMURON]: the mortality at 1 µg/mL in assay [1] is 95%. Besides, the mortality at 0.25 µg/mL in assay [10] is 20%. In addition, the mortality at 2.5 µg/mL in assay [16] was 100%. Besides, the median lethal concentration (LC50) came out at 12 µg/mL (≈ 33.5 µM) in assay [14] and 49.3 µg/mL (≈ 137 µM) in assay [15]. The mortality at 0.5 µg/mL in assay [11] stood at 40%.
